# From PubChem BioAssay
# An excerpt weighted towards active compounds, which were near 4.4% of everything screened.
# EBI2 antag – EBI2 (human) antagonism; AID 651636; P32249; 360,000 tested, 0.81% active; inhibition, % at 5 µM; EBI2 beta-arrestin recruitment, luminescence, 7a,25-OHC stimulated; in the data active = inhibition above about 38%;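 also: enzyme fragment complementation signal reports receptor beta-arrestin coupling in cells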
# Target sequence (P32249 whole entry, looked up, the tested form may be a part): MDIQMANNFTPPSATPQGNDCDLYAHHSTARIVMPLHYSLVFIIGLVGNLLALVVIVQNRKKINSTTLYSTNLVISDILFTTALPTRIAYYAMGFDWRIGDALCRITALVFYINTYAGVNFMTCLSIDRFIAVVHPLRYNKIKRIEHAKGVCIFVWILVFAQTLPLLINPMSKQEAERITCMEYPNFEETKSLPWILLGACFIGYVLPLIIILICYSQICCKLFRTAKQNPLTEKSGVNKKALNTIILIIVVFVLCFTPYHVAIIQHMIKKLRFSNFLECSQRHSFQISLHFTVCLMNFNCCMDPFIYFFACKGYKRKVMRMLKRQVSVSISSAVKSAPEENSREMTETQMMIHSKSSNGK
# MPTP block – inhibitors of mitochondrial permeability transition pore; inhibition, % at 10 µM; 360,000 tested, 1.4% active; AID 602449; isolated mouse mitochondria, Ca2+ swelling absorbance, 30 min;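 active = inhibition of 50% or more, scaled per plate between neutral and stimulator controls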
# GRIN3A LBD mod – modulates the human NR3A ligand-binding domain; 340,000 tested, 2.5% active; NR3A LBD differential scanning fluorimetry, Tm shift; 0% = protein alone, 100% = glycine-bound protein; Tm shift relative to glycine control, % at 25 µM; AID 1259313;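 active = melting temperature shift of at least 10% of the positive control shift, at one fixed dose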
# SENP1 inh – blocks the human SENP1 SUMO protease catalytic domain | inhibition, % at 10 µM | recombinant SENP1 catalytic domain, CyPet-SUMO1-YPet FRET cleavage | Q9P0U3 | 360,000 tested, 0.21% active;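 active = inhibition at least 30% at 10 µM, raw YFP signal under a set limit, fluorescence ratio 0.5 to 1.5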
# Target sequence (Q9P0U3 419-644 limits assumed): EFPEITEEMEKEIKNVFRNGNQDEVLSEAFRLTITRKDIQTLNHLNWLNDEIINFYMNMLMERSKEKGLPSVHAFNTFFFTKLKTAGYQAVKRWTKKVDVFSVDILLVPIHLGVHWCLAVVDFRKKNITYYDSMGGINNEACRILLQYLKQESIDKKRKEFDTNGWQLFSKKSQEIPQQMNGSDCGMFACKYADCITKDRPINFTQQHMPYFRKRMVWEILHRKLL
#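 Material – human SENP1 catalytic domain · Input – SENP1 enzyme, 20 pM final · Compound dosing – single concentration of 10 µM compound, 0.5% DMSO final · Timing – enzyme reaction for 50 min at room temperature, dark · Measured by – FRET fluorescence in CFP and YFP emission channels · Control set – no-enzyme wells low, DMSO-plus-enzyme wells high control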
# EBI2 antag conf – confirmation of human EBI2 receptor antagonists; 2,400 tested, 29% active; inhibition, % at 5 µM; shares compounds with EBI2 antag; EBI2 beta-arrestin luminescence, 7a,25-OHC antagonism;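 active = inhibition of at least 50%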
# EBI2 agonist – activates EBI2, counter-screen for EBI2 antagonists | activation, % at 5 µM | 2,400 tested, under 10 active | EBI2-expressing cells, agonist mode, luminescence, 60 min; 0% vehicle, 100% 7α,25-dihydroxycholesterol control | shares compounds with EBI2 antag;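 active = activation of at least 50%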
# bGal counter – inhibits E. coli beta-galactosidase, counter-screen for EBI2 antagonists. shares compounds with EBI2 antag. purified beta-galactosidase, luminescent Galacton Star, 15 min. inhibition, % at 5 µM. 2,400 tested, 1% active;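 active = replicate-average signal at least 3 plate SD below neutral wells, shown as high inhibition, flagging enzyme-inhibiting false positives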;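 also: higher means stronger loss of beta-gal luminescence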
# Numbers stand for hits; i = inactive; nt = not tested or not shown.
SMILES,EBI2 antag,MPTP block,GRIN3A LBD mod,SENP1 inh,EBI2 antag conf,EBI2 agonist,bGal counter
CCC(=O)NC(=S)Nc1ccc(N2CCN(C(=O)c3ccc(Cl)cc3)CC2)cc1,43,i,i,i,i,i,i
CC1CN(C(=O)CSc2nnc(-c3ccccc3)o2)CC(C)O1 (centres undefined),i,i,i,i,nt,nt,nt
Cc1nc(N/N=C/c2ccc(O)cc2)c2cnn(-c3ccccc3)c2n1,53,i,12,i,i,i,i
COc1ccc(-c2nn(-c3ccccc3)cc2C(=O)N(C)CC(=O)Nc2ccccc2Br)cc1,i,i,i,i,nt,nt,nt
COc1ccccc1/C=N/NC(=O)C(=O)NCc1cccnc1,i,i,i,i,nt,nt,nt
Cc1ccc(CN2C(=O)C(Cc3ccccc3)Nc3ncnc(N4CCN(c5ccccc5)CC4)c32)cc1 (centres undefined),60,i,i,i,62,i,37
O=C(NCCOc1ccc(Cl)cc1)C1CC(=O)N(c2ccc3c(c2)OCCO3)C1 (centres undefined),i,i,i,i,nt,nt,nt
O=C(N/N=C(\c1ccccc1)c1ccccn1)c1cccc([N+](=O)[O-])c1,66,i,i,i,i,i,i
O=C(CSc1nnc(Cc2cccs2)n1C1CC1)NC1CCS(=O)(=O)C1 (centres undefined),i,i,i,i,nt,nt,nt
Cc1ccc(S(=O)(=O)NCc2ccccc2)cc1C(=O)N(C)CC(=O)Nc1c(Cl)cccc1Cl,i,i,i,i,nt,nt,nt
Cc1[nH]c2ccc(C(=O)N3CCN(c4ccccc4Cl)CC3)cc2c1C,78,i,i,i,56,i,i
CCC(C)(C)C1CCC2(CC1)NC(=O)N(CC(=O)Nc1nc(-c3ccc(C)cc3)cs1)C2=O (centres undefined),42.9,i,i,i,i,i,i
CC(=O)c1cc(CC=C(C)C)c(O)c(CC=C(C)C)c1O,i,i,i,i,nt,nt,nt
CC(C)CCc1noc(CN(C)CCC2CCOCC2)n1,i,i,i,i,nt,nt,nt
COc1ccc(S(=O)(=O)N2CCOC23CCN(S(=O)(=O)c2ccc(Cl)cc2)CC3)cc1,i,i,i,i,nt,nt,nt
O=C(c1cc2ccccc2o1)N1CCN(c2ccccc2Cl)CC1,86,i,i,i,67,i,i
CC(c1nc2ccccc2c(=O)[nH]1)N1CCN(S(=O)(=O)c2ccc(F)c(Cl)c2)CC1 (centres undefined),59,i,nt,i,i,i,i
COc1ccccc1C1CCN(C(=O)c2ccc(Cl)cc2)CC1,88,i,i,i,70,i,i
CCC1CCCCN1S(=O)(=O)c1ccc(NC(=O)c2nc(S(C)(=O)=O)ncc2Cl)cc1 (centres undefined),i,i,i,i,nt,nt,nt
O=C(CN1CCN(S(=O)(=O)c2ccc(Br)cc2)CC1)N/N=C/c1ccc(Br)s1,65.0,i,i,i,i,i,i
C=CCC1(CC=C)CCCN1C(=O)C1CCC(=O)N(CCc2ccc(Cl)cc2)C1 (centres undefined),79,i,i,i,i,i,i
CC(C)C1CCN(C(=O)C2CCC(=O)N(CCc3ccc(Cl)cc3)C2)CC1 (centres undefined),79,i,i,i,50,i,i
O=C(CCCc1nc2ccccc2s1)NC(c1ccccc1)c1ccccc1,77,i,i,i,i,i,i
CCC1Nc2ncnc(N3CCN(c4ccccc4)CC3)c2N(Cc2ccc(Br)cc2)C1=O (centres undefined),78,i,i,i,80,i,70
CC(C)C[C@H]1CNC(=O)C(=O)N1CC1CCN(CC2CCC(C(C)(C)C)CC2)CC1 (some centres undefined),i,i,i,i,nt,nt,nt
SMILES,EBI2 antag,MPTP block,GRIN3A LBD mod,SENP1 inh,EBI2 antag conf,EBI2 agonist,bGal counter
O=C(COc1ccccc1)Nc1ccccc1N1CCCCC1,45,i,i,i,i,i,i
Cc1ccc(N2CC(C(=O)Nc3cc(C)ccc3F)CC2=O)cc1 (centres undefined),53,i,i,i,i,i,i
COc1ccc(NC(=O)CN2CCN(c3ccccc3)CC2)cc1,i,i,i,i,nt,nt,nt
Cc1ccc(NC(=O)CSc2nccn2Cc2ccco2)c(C)c1,i,i,i,i,nt,nt,nt
Cc1cccc(S(=O)(=O)c2c(N)n(/N=C/c3ccco3)c3nc4ccccc4nc23)c1,58.5,i,i,i,67.7,i,i
CC(C)N(C)c1ncnc2c1ncn2[C@H]1CN(Cc2ccc(Cl)cc2)C[C@@H](CO)O1,83,i,nt,i,77,i,i
CCc1nnc(NC(=O)CCC(=O)Nc2ccc(C)cc2)s1,i,i,i,i,nt,nt,nt
CC(C)=CCC/C(C)=C/Cc1c(O)ccc(C(=O)/C=C/c2ccc(O)cc2)c1O,43.5,i,29.0,i,i,i,i
O=C(/C=C/c1ccc(Cl)cc1)N1CCN(c2ccc([N+](=O)[O-])c(N3CCOCC3)c2)CC1,96,i,i,i,88,i,i
Cc1ccc(NC(=O)CSc2nnc(NC(=O)C3CC3)s2)cc1,i,i,i,i,nt,nt,nt
Cc1ccccc1OCC(=O)N1N=C(c2cccnc2)CC1(O)C(F)(F)F (centres undefined),i,i,i,i,nt,nt,nt
O=C(CN1CCN(S(=O)(=O)c2ccccc2)CC1)Nc1ccc(Cl)c(Cl)c1,60.6,i,i,i,i,i,i
Cc1ccc(CN2CC(C(=O)Nc3ccc(S(=O)(=O)N4CCCCC4)cc3)CC2=O)cc1 (centres undefined),50,i,i,i,i,i,i
OC[C@@H]1CN(Cc2ccccc2)C[C@H](n2cnc3c(NC4CC4)ncnc32)O1,i,i,nt,i,nt,nt,nt
O=C(NCC1CCCO1)c1csc(Nc2cccc3ccccc23)n1 (centres undefined),i,i,i,i,nt,nt,nt
NC(=O)c1ccccc1NS(=O)(=O)c1cccs1,i,i,i,i,nt,nt,nt
OC[C@@H]1CN(Cc2ccc(F)cc2)C[C@H](n2cnc3c(NC4CC4)ncnc32)O1,65,i,nt,i,66,i,i
COc1ccc(S(=O)(=O)N2CCN(C(=O)COc3ccc(C)c(C)c3)CC2)cc1OC,77.3,i,i,i,i,i,i
Cc1ccc(C(=O)N2CCC(C(=O)c3ccc(F)cc3)CC2)cc1,52,i,i,i,50,i,i
O=C(CSc1nc2ccccc2c(=O)n1-c1ccc(F)cc1F)NC1CC1,i,i,nt,i,nt,nt,nt
CC1(C)Oc2ccc(C(=O)NN)cc2NC1=O,i,i,i,i,nt,nt,nt
O=C(c1cc(=O)c2cc(Cl)ccc2o1)N1CCN(Cc2ccccc2)CC1,93,i,i,i,92,i,i
O=C(c1cc2ccccc2o1)N1CCN(c2ccccn2)CC1,51,i,i,i,i,i,i
CCOC(=O)CCC(=O)Nc1ccc(S(=O)(=O)N2CCc3ccccc32)cc1,i,i,i,i,nt,nt,nt
